In data set [1] the test system is Rattus norvegicus. Put plainly: Hypotensive activity in normotensive Wistar rat assessed as reduction of diastolic blood pressure at 1.25 mg/kg, iv after 60 mins. The data set is classed as functional, Artery. Summed up: (§1)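 Male normotensive Wistar rats were anaesthetised with thiopental 75 mg/kg ip. The right carotid artery was cannulated with heparinised saline for pressure recording. After 5 min of stabilisation, compound was injected into the tail vein at 1 mL/kg. Systolic and diastolic pressure were followed up to 60 min. Data are means ± SEM of 5–6 rats, analysed by one-way ANOVA.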

Data set [2] deals with Rattus norvegicus. Put plainly: Cardiotoxicity in Wistar rat assessed as QRS interval at 10 mg/kg, iv after 15 mins by ECG analysis. The note with it: in vivo, 0.25 h. The arrangement: dose 10 mg/kg, route intravenous. Format: toxicity, organism-based. Summed up: (§2)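 Male normotensive Wistar rats, 170–350 g, six per group. Compound given iv at a constant volume of 1 mL/kg. ECG was recorded just before dosing and at 1, 5 and 15 min after. PQ, QRS and QT intervals and heart rate were read from the trace. Groups were compared by one-way ANOVA.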

Data set [3] relates to Rattus norvegicus. The data set can be described thus: Cardiotoxicity in Wistar rat assessed as hear beats per min at 10 mg/kg, iv after 10 mins by ECG analysis. Format: toxicity, organism-based. The arrangement: dose 10 mg/kg, route intravenous. The note with it: in vivo.
Data set [4] has as its system Rattus norvegicus. Put plainly: Cardiotoxicity in Wistar rat assessed as QT interval at 10 mg/kg, iv after 15 mins by ECG analysis. Format: toxicity, organism-based. More on the design: dose 10 mg/kg, route intravenous. Conditions: in vivo, 0.25 h. In short, it runs like this: as §2
Data set [5] relates to Rattus norvegicus. Put plainly: Cardiotoxicity in Wistar rat assessed as hear beats per min at 10 mg/kg, iv after 5 mins by ECG analysis. Format: toxicity, organism-based. The arrangement: dose 10 mg/kg, route intravenous. Conditions: in vivo. In short, it runs like this:
as §2

Data set [6] deals with Rattus norvegicus. Put plainly: Hypotensive activity in normotensive Wistar rat assessed as reduction of systolic blood pressure at 1.25 mg/kg, iv after 20 mins. Format: functional, Artery. In short, it runs like this:
(§3)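 Male normotensive Wistar rats (170–350 g) anaesthetised with thiopental 75 mg/kg ip; right carotid artery cannulated with heparinised saline-filled polyethylene tubing for pressure recording. After a 5 min stabilisation, compound given into the caudal vein at 1 mL/kg. Systolic pressure is recorded at 0, 5, 10, 20, 30 and 60 min, and the data are reported as mean ± SEM of five to six animals, with one-way ANOVA.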

The test system of data set [7] is Rattus norvegicus. The data set can be described thus: Hypotensive activity in normotensive Wistar rat assessed as reduction of systolic blood pressure at 1.25 mg/kg, iv after 30 mins. Format: functional, Artery. Summed up:
as §3

In data set [8] the test system is Rattus norvegicus. The data set can be described thus: Hypotensive activity in normotensive Wistar rat assessed as reduction of diastolic blood pressure at 1.25 mg/kg, iv after 10 mins. The data set is classed as functional, Artery. In short, it runs like this: as §1
Data set [9] relates to Rattus norvegicus. The data set can be described thus: Cardiotoxicity in Wistar rat assessed as PQ interval at 10 mg/kg, iv after 10 mins by ECG analysis. Format: toxicity, organism-based. The arrangement: dose 10 mg/kg, route intravenous. Conditions: in vivo.
Data set [10] has as its system Rattus norvegicus. The data set can be described thus: Hypotensive activity in normotensive Wistar rat assessed as reduction of diastolic blood pressure at 1.25 mg/kg, iv after 5 mins. Format: functional, Artery. Summed up:
as §1

In data set [11] the test system is Rattus norvegicus. Put plainly: Hypotensive activity in normotensive Wistar rat assessed as reduction of systolic blood pressure at 1.25 mg/kg, iv after 5 mins. The data set is classed as functional, Artery. In short, it runs like this: as §3
The test system of data set [12] is Rattus norvegicus. The data set can be described thus: Cardiotoxicity in Wistar rat assessed as QRS interval at 10 mg/kg, iv after 10 mins by ECG analysis. The data set is classed as toxicity, organism-based. More on the design: dose 10 mg/kg, route intravenous. Conditions: in vivo.
Data set [13] concerns Rattus norvegicus. The data set can be described thus: Cardiotoxicity in Wistar rat assessed as hear beats per min at 10 mg/kg, iv after 15 mins by ECG analysis. Format: toxicity, organism-based. The note with it: in vivo, 0.25 h. The arrangement: dose 10 mg/kg, route intravenous. In short, it runs like this:
as §2

The subject of data set [14] is Rattus norvegicus. The data set can be described thus: Cardiotoxicity in Wistar rat assessed as QT interval at 10 mg/kg, iv after 5 mins by ECG analysis. Format: toxicity, organism-based. More on the design: dose 10 mg/kg, route intravenous. The note with it: in vivo. Summed up: as §2
The subject of data set [15] is Rattus norvegicus. Put plainly: Cardiotoxicity in Wistar rat assessed as hear beats per min at 5 mg/kg, iv after 10 mins by ECG analysis. Format: toxicity, organism-based. More on the design: dose 5 mg/kg, route intravenous. The note with it: in vivo.
Data set [16] deals with Rattus norvegicus. Put plainly: Cardiotoxicity in Wistar rat assessed as hear beats per min at 5 mg/kg, iv after 5 mins by ECG analysis. The data set is classed as toxicity, organism-based. More on the design: dose 5 mg/kg, route intravenous. Conditions: in vivo. In short, it runs like this: as §2
Data set [17] has as its system Rattus norvegicus. Put plainly: Cardiotoxicity in Wistar rat assessed as hear beats per min at 5 mg/kg, iv after 15 mins by ECG analysis. Format: toxicity, organism-based. The arrangement: dose 5 mg/kg, route intravenous. Conditions: in vivo, 0.25 h. Summed up:
as §2

In data set [18] the test system is Rattus norvegicus. Put plainly: Cardiotoxicity in Wistar rat assessed as QT interval at 5 mg/kg, iv after 5 mins by ECG analysis. The data set is classed as toxicity, organism-based. More on the design: dose 5 mg/kg, route intravenous. The note with it: in vivo. Summed up: as §2
For data set [19], the system named is Rattus norvegicus. The data set can be described thus: Cardiotoxicity in Wistar rat assessed as QRS interval at 5 mg/kg, iv after 15 mins by ECG analysis. The data set is classed as toxicity, organism-based. The arrangement: dose 5 mg/kg, route intravenous. Conditions: in vivo, 0.25 h. In short, it runs like this:
as §2

Data set [20] relates to Rattus norvegicus. The data set can be described thus: Cardiotoxicity in Wistar rat assessed as PQ interval at 5 mg/kg, iv after 5 mins by ECG analysis. The note with it: in vivo. The arrangement: dose 5 mg/kg, route intravenous. Format: toxicity, organism-based. Summed up:
as §2

Data set [21] deals with Rattus norvegicus. The data set can be described thus: Cardiotoxicity in Wistar rat assessed as PQ interval at 5 mg/kg, iv after 15 mins by ECG analysis. Format: toxicity, organism-based. The arrangement: dose 5 mg/kg, route intravenous. Conditions: in vivo, 0.25 h. In short, it runs like this:
as §2

Data set [22] concerns Rattus norvegicus. Put plainly: Cardiotoxicity in Wistar rat assessed as QT interval at 5 mg/kg, iv after 15 mins by ECG analysis. Format: toxicity, organism-based. More on the design: dose 5 mg/kg, route intravenous. Conditions: in vivo, 0.25 h. Summed up: as §2

Take `Cl.Cl.Cl.O=c1c2ccc(Cl)cc2oc2c(OCC(O)CN3CCN(CCOc4ccccc4)CC3)cccc12` (racemic): the Activity is 103.6 mmHg with Rattus norvegicus [1]; 20.4 ms in the data set with Rattus norvegicus [2]; 242.43 bpm in the data set with Rattus norvegicus [3]; 53.2 ms in the data set with Rattus norvegicus [4]; 303.69 bpm in the data set with Rattus norvegicus [5]; 110.8 mmHg with Rattus norvegicus [6]. Besides, the Activity in the data set with Rattus norvegicus [7] amounted to 113.2 mmHg; in the data set with Rattus norvegicus [8], 101.2 mmHg; in the data set with Rattus norvegicus [9], 33.6 ms; in the data set with Rattus norvegicus [10] it was 102.6 mmHg; in the data set with Rattus norvegicus [11], 117.2 mmHg; with Rattus norvegicus [12] it was 20.32 ms. The Activity in the data set with Rattus norvegicus [13] is reported as 283.41 bpm; in the data set with Rattus norvegicus [14], 54.4 ms.
For `Cl.Cl.Cl.O=c1c2ccc(Cl)cc2oc2c(OCC(O)CN3CCN(C/C=C/c4ccccc4)CC3)cccc12` (racemic), the Activity in the data set with Rattus norvegicus [15] turned out to be 324.3 bpm; in the data set on Rattus norvegicus [16], 317.3 bpm; in the data set with Rattus norvegicus [17] it was 329.3 bpm; in the data set on Rattus norvegicus [18], 73.6 ms; with Rattus norvegicus [19], 20.3 ms; in the data set with Rattus norvegicus [20] it was 45.7 ms. In addition, the Activity amounted to 45.2 ms with Rattus norvegicus [21] and 74.6 ms in the data set on Rattus norvegicus [22].
As to `Cl.Cl.Cl.O=c1c2ccc(Cl)cc2oc2c(OCC(O)CN3CCN(Cc4ccccc4)CC3)cccc12` (racemic), the Activity was 20.1 ms in the data set on Rattus norvegicus [2]; 285 bpm in the data set on Rattus norvegicus [3]; 78.8 ms in the data set with Rattus norvegicus [4]; 295.3 bpm in the data set with Rattus norvegicus [5]; 41.1 ms in the data set on Rattus norvegicus [9]; 19.6 ms in the data set with Rattus norvegicus [12]. The figures for the Activity in the data set with Rattus norvegicus [13] and with Rattus norvegicus [14] were 268.8 bpm and 74 ms, respectively.
For the compound `Cl.Cl.O=c1c2ccccc2oc2c(OCC(O)CN3CCN(C/C=C/c4ccccc4)CC3)cccc12` (racemic), the Activity came to 311.3 bpm in the data set with Rattus norvegicus [15]; 328 bpm in the data set on Rattus norvegicus [16]; 309 bpm with Rattus norvegicus [17]; 76.4 ms with Rattus norvegicus [18]; 24 ms with Rattus norvegicus [19]; 41.5 ms with Rattus norvegicus [20]. Further, the Activity in the data set with Rattus norvegicus [21] is reported as 41.7 ms; in the data set on Rattus norvegicus [22] it was 77.6 ms.
